High-throughput results from PubChem.
ALR inh: blocks human ALR sulfhydryl oxidase activity | purified ALR, DTT oxidation, H2O2 HRP-luminol luminescence | inhibition, % (concentration not given with the values) | 290,000 tested, 3.8% active | AID 485317;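 active = mean replicate inhibition above about 79%, with every replicate also reaching it, limit read from the data; inconclusive = only one of the two criteria met; inactive = mean below limit and not every replicate reaching it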
Target sequence (P55789 whole entry, looked up): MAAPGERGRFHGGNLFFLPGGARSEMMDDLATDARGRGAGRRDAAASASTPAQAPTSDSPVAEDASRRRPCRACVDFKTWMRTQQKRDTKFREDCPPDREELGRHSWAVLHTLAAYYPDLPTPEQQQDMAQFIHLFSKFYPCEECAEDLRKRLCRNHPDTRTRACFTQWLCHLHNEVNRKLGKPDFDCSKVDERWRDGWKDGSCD
Glyco luc inh: blocks N-linked glycosylation in D54 reporter cells | D54 ERlucT glycosylation luciferase reporter, 24 h; percent of 100 nM tunicamycin response | AID 588692 | 360,000 tested, 0.23% active | reporter increase, % at 12.5 µM;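 active = mean luciferase reporter signal, scaled so untreated is 0 and the glycosylation-blocking control 100, at or above a set limit in every replicate; inconclusive = mean reaches the limit but not every replicate does; inactive = mean below the limit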;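 note: luciferase carries N-glycosylation sites so blocking glycosylation raises the light; 0% = median of neutral control wells and 100% = median of 100 nM tunicamycin wells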
T cell modulator: modulates CD8 T cell binding to vesicles. AID 2052. response (vesicle binding), % at 7 µM. 330,000 tested, 0.068% active. 2C CD8+ T cell-vesicle binding, flow cytometry; hits give low values;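 active = response, share of CD8 T cells binding vesicles, and their 90th percentile fluorescence all below set limits, cut at about 80% in these data, passing the limit was not always enough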;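 note: values below 100% mean blocked vesicle binding to the CD8+ T cells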
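material = purified 2C TCR transgenic mouse naive CD8+ T cells | controls = Unloaded micro-vesicles (low), QL9 vesicles with 0.7% DMSO (high) | detection = cytometric PE anti-B7-1 and Alexa647 anti-CD8 signals after 1% paraformaldehyde fixation | incubation = binding step 1.5 h, 37 °C, antibody labelling 20 min, ice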
The depositor's hits bear a star. Shown is part of a subset that was picked to be rich in hits.

What do the screens show for `CSC1=NCCN1C(=O)Cc1ccc(-c2ccccc2)cc1`?
Glyco luc inh: -3; T cell modulator: 226

Results for CN(C)c1ccc(N/C(=N\S(=O)(=O)c2cccs2)c2ccccc2)cc1 ?
ALR inh: 99*; Glyco luc inh: -3; T cell modulator: 198

Results for COc1cccc(N2CCN(C(=O)c3ccc(CS(=O)Cc4ccccc4Cl)o3)CC2)c1 (stereo not given) ?
ALR inh: 52; Glyco luc inh: 1; T cell modulator: 118

Results for CCn1c(=O)c(C(=O)NCCc2ccccc2)c(O)c2ccccc21 ?
ALR inh: 1; Glyco luc inh: -2; T cell modulator: 455

Results for COc1cccc2sc(NN)nc12 ?
ALR inh: 98*; Glyco luc inh: -2; T cell modulator: 311

Results for Cc1cc(NC(=O)CSc2nc3c(c(=O)n2-c2ccccc2)SC(C)C3)no1 (stereo not given) ?
ALR inh: 8; Glyco luc inh: 4; T cell modulator: 748

How did Cc1cc(C(=O)CSc2nnnn2-c2ccc(O)cc2)c(C)n1C do in these assays?
ALR inh: 89*; Glyco luc inh: -1; T cell modulator: 320

What do the screens show for `CCOC(=O)c1sc(NC(=O)CCN2CCN(CC)CC2)c(C(=O)OCC)c1C`?
ALR inh: 96*; Glyco luc inh: -4; T cell modulator: 205

How did CC[n+]1c(/C=C(\C)SC)sc2ccccc21 do in these assays?
ALR inh: 13; Glyco luc inh: 6; T cell modulator: 365

Results for CCN(CCCNC(=O)Cn1cc2c(n1)CCCC2)c1cccc(C)c1 ?
ALR inh: 99*; Glyco luc inh: 0; T cell modulator: 155

Results for CC(=O)Nc1ccc(S(=O)(=O)NNC(=O)C(=O)NNc2ccccn2)cc1 ?
Glyco luc inh: 1; T cell modulator: 179

How did CCOc1ccc2ccccc2c1/C=N/NC(=O)CNC(=O)c1ccccc1F do in these assays?
ALR inh: 0; Glyco luc inh: 1; T cell modulator: 201

What do the screens show for `CCNC(=O)C1(C)CCCN(Cc2cccc(Oc3ccccc3)c2)C1` (stereo not given)?
Glyco luc inh: 1

How did O=C(NCCN1CCOCC1)c1ccccc1N1C(=O)[C@@H]2Cc3c([nH]c4ccccc34)C(c3ccc(F)cc3)N2C1=O (stereo not given in full) do in these assays?
Glyco luc inh: -2; T cell modulator: 72

How did COc1ccc(CC(=O)OC(C)C(=O)NC2CCCCC2C)cc1 (stereo not given) do in these assays?
Glyco luc inh: 0

Results for COc1cc(/C=C2\N=C3CCCCCN3C2=O)ccc1O ?
ALR inh: 99*; Glyco luc inh: -2; T cell modulator: 496

What do the screens show for `CCC1(c2ccc(F)cc2)NC(=O)N(CC(=O)NC2CCCC(C)C2C)C1=O` (stereo not given)?
ALR inh: -3; Glyco luc inh: 3; T cell modulator: 383

How did O=C(CSCc1ccc(Cl)cc1)Nc1ccc(Br)cc1C(=O)O do in these assays?
ALR inh: 96*; Glyco luc inh: 4; T cell modulator: 82

Results for CN(C)c1ccc(/C=C2\CCCCC2=O)cc1 ?
ALR inh: 91*; Glyco luc inh: -8; T cell modulator: 172

What do the screens show for `Cc1ccc(C2c3[nH]c4ccccc4c3C[C@H]3C(=O)N(c4ccccc4C(=O)N4CCC[C@@H]4C(=O)O)C(=O)N23)cc1` (stereo not given in full)?
ALR inh: 98*; Glyco luc inh: 0; T cell modulator: 216

Results for O=C(CSc1nnc(-c2ccc(F)cc2)c2ccccc12)Nc1cccc(Cl)c1 ?
ALR inh: -9; Glyco luc inh: -6; T cell modulator: 375

How did Cc1ccc(NC(=O)OCc2ccccc2S(C)=O)cc1 (stereo not given) do in these assays?
ALR inh: -15; Glyco luc inh: 1; T cell modulator: 177

How did Cc1nn(-c2ccc(F)cc2)c(Cl)c1C(=O)NCC1CCCO1 (stereo not given) do in these assays?
ALR inh: 4; Glyco luc inh: 2; T cell modulator: 565

Results for CC(C)OC(=O)/C(=C\c1cccc2ccccc12)NC(=O)c1ccccc1 ?
ALR inh: -3; Glyco luc inh: -1; T cell modulator: 549

What do the screens show for `C=CCn1c(SCC(=O)c2cccs2)nc2sc(C)cc2c1=O`?
ALR inh: -15; Glyco luc inh: -2; T cell modulator: 449

What do the screens show for `COc1ccc2c(c1)C(=O)N1[C@H]3c4cc(C)ccc4OC[C@@H]3[C@H](c3ccccc3)[C@]1(C)C(=O)N2`?
Glyco luc inh: 24

Results for COc1ccc(Cn2nnnc2C(c2cccnc2)N2CCN(c3ccc(O)cc3)CC2)cc1 (stereo not given) ?
ALR inh: 98*; Glyco luc inh: -1; T cell modulator: 238

How did Cc1cc(OC(C)C(=O)NCc2ccccn2)c2c(C)c(C)c(=O)oc2c1 (stereo not given) do in these assays?
ALR inh: -17; Glyco luc inh: 6; T cell modulator: 254

How did CCN(CC)CCCNC(=O)c1cc(-c2ccc(O)cc2)on1 do in these assays?
ALR inh: 99*; Glyco luc inh: -1; T cell modulator: 798
